This data set can be described thus: Toxicity liver stage against HepG2, at 10uM. On the set-up: test concentration 10 uM, cell line HepG2-A16-CD81EGFP. The format is cell-based. The conditions noted are these: human, HepG2-A16-CD81EGFP cells; read-out: INHIBITION
Put shortly: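 Uninfected HepG2-A16-CD81EGFP cells, 3 × 10^3 per well, 1536-well, plated on prespotted compound at 10 μM final, parasite-free screening media added to match infected plates; puromycin 10 μM positive, DMSO 0.5% negative; run in parallel with 48 h PbLuc assay at 37 °C, 5% CO2; viability by CellTiter-Glo luminescence, normalized to controls.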
Consider `c1cnn(CC2CCCCN2c2ncnc3sccc23)c1` (stereo unspecified), for which the cytotoxicity at 10 µM was determined as 9.48%. Turning to `O=C(c1nnn(-c2ccccc2F)c1-c1ccccn1)N1CCSCC1`, the cytotoxicity at 10 µM was determined as 1.32%.

Turning to `COc1cccc2c1CCC2NC(=O)NCc1csc(N(C)C)n1` (stereo unspecified), the cytotoxicity at 10 µM is -1.37%.

Turning to `O=C(NCC1CCCO1)c1cc(Sc2ncccn2)ccn1` (stereo unspecified), the cytotoxicity at 10 µM was -17.2%. For the molecule `CCn1ncc2c1NC(=O)CC2c1cnc(NCc2ccccc2)nc1` (stereo unspecified), the cytotoxicity at 10 µM was -6.27%. As to `Cc1cc(-c2ccc(C(=O)O)cc2)nc(C2CCN(C(C)C)CC2)n1`, the cytotoxicity at 10 µM is -26.3%. For `O=C(c1ccc(-n2cccn2)nc1)N1CCCC(n2cccn2)C1` (stereo unspecified) the value was -4.75%; for `Cc1noc(C)c1-c1cncc(C2CCCN2Cc2ncc[nH]2)n1` (stereo unspecified), -8.89%; for `NC(=O)C1CCN(S(=O)(=O)c2cnn(-c3ccccc3)c2)C1` (stereo unspecified), 7.68%. Take `O=C(CC1CCC1)N1CCCC(CO)(CC2CC2)C1` (stereo unspecified): the cytotoxicity at 10 µM turned out to be 7.18%.

As to `Cn1nc(CNC(=O)CN2C(=O)CCC2=O)cc1C1CC1`, the cytotoxicity at 10 µM was found to be 2.89%.

For the molecule `Cn1nc(C(=O)NCc2ccccc2C(F)(F)F)c2c1CCS(=O)(=O)C2`, the cytotoxicity at 10 µM worked out at 5.37%. Take `COCc1cn(C2CCN(C(=O)Cc3ccsc3)CC2)nn1`: the cytotoxicity at 10 µM was -4.2%. On to `CCn1c(C2CCN(C(=O)c3ccc4cc[nH]c4c3)CC2)n[nH]c1=O`, for which the cytotoxicity at 10 µM is -18.5%. `Cc1cc(C(=O)N2CCC3(CCCN(CC4CC4)C3=O)C2)c(C)n1C` (stereo unspecified): the cytotoxicity at 10 µM was -5.5%.

With `COCC(O)CN(C)C(=O)NCc1ccc(-c2ccn[nH]2)cc1` (stereo unspecified), the cytotoxicity at 10 µM came out at 1.81%. Next, `CC(C)N(CCCNC(=O)C1CC(=O)N(C)C1)S(C)(=O)=O` (stereo unspecified): 8.35%. In the case of `Cc1cccc(-c2nc(C)nn2CC(=O)N(C)C2CC2)c1`, the cytotoxicity at 10 µM was -19.8%. `Cc1cnn(CC2CCCN2C(=O)c2csc(C(C)C)n2)c1` (stereo unspecified): the cytotoxicity at 10 µM is 4.89%. As to `OC[C@H]1CN2CCN(c3ccccn3)C[C@@H]2[C@@H]1c1ccccc1`, the cytotoxicity at 10 µM is -0.0603%.

With `O=C(CSc1ccccc1)N1CCC(N2CCCCC2=O)CC1`, the cytotoxicity at 10 µM came to 11.2%. Consider `Cc1ncsc1C(=O)N1CC[C@@H]2[C@@H](CC1)OCCN2c1cccnc1`, for which the cytotoxicity at 10 µM amounted to 9.4%. Regarding `Cc1nsc(NC(=O)NC2CCOCC2)n1`, the cytotoxicity at 10 µM is -10.1%. With `CCC[C@H]1CN(Cc2cscn2)C[C@@H]1NC(=O)C1(COC)CCC1`, the cytotoxicity at 10 µM was -5.69%. In the case of `CCOC(=O)[C@]12CCCN(Cc3nccs3)C[C@H]1CN(CCOC)C2`, the cytotoxicity at 10 µM amounted to 1.36%. For `Cn1nc(-c2cccs2)cc1[C@H]1CN2CC[C@H]1C[C@@H]2CNS(C)(=O)=O`, the cytotoxicity at 10 µM is -1.39%. Next, `CC(C)Oc1ccc(CNC(=O)C2CCS(=O)(=O)C2)cn1` (stereo unspecified): 0.788%; `COc1ccc2c(ccn2CCC(=O)Nc2ccc(C(N)=O)cc2)c1`: 6.1%; `Cc1cc(N2Cc3cnc(CC(C)C)nc3C2)nc(N)n1`: -5.64%. Next, `Cc1ccccc1S(=O)(=O)N1CCC(c2[nH]ncc2C)C1` (stereo unspecified): -21.1%. With `CCNS(=O)(=O)c1cccc(CSC)c1`, the cytotoxicity at 10 µM stood at 5.5%. Turning to `O=c1[nH]c2cn(-c3ccc(Cl)cc3)c(=O)n2[nH]1`, the cytotoxicity at 10 µM is 2.43%. For `COCCCC1CCCCN1Cc1cc(F)ccc1-n1cccn1` (stereo unspecified), the cytotoxicity at 10 µM was -3.13%. For `COCCOc1cccc(CNCc2ccc(-n3cncn3)nc2)c1` the value was -11.8%; for `c1cc(CNCc2ccnc(N3CCOCC3)c2)c2c(c1)OCCCO2`, 7.82%; for `Cc1noc(C)c1C(=O)N1CCC(Nc2cccnn2)CC1`, -4.48%. Regarding `CC(=O)c1cn(CC(=O)N2CCC3(CC2)OCCO3)c2ccccc12`, the cytotoxicity at 10 µM worked out at 0.436%. In the case of `Cc1cc(CN2CCCC(NS(C)(=O)=O)C2)ccc1-n1cncn1` (stereo unspecified), the cytotoxicity at 10 µM was determined as 3.78%. In the case of `COCCN1CCc2cc(C(=O)N(C)C)c(NC(C)C)nc2CC1`, the cytotoxicity at 10 µM is -3.91%. With `CCCS(=O)(=O)CCN1CCN(c2cc(F)ccc2F)CC1`, the cytotoxicity at 10 µM was -10%. Next, `CCC(CO)N(Cc1ccncc1)Cc1c[nH]nc1-c1ccc(F)cc1` (stereo unspecified): -5.5%; `Cc1ccc(NC2CCCN(C3Cc4ccccc4C3)C2)nn1` (stereo unspecified): -2.38%; `CN(C)C(=O)c1cnc2n1CCN(Cc1cccnc1)C2`: -67%. For `O=C(NC1CC1)C1CN(Cc2ccc3c(c2)OCCO3)CCN1` (stereo unspecified) the value was -3.22%. For `O=C(c1cccnc1)N1CCN2C[C@H](OCc3ccccc3)C[C@H]2C1` the value was -75.2%; for `O=C(Nc1cccnc1)[C@@H]1CCO[C@@H]2CCN(Cc3cccnc3)C[C@@H]21`, 4.78%; for `Cc1cccc(-n2cc(CN3CCN(C)[C@@H]4CS(=O)(=O)C[C@@H]43)cn2)c1`, 2.25%.

Turning to `Cc1nnn2c1COCC(CNCc1nccs1)C2` (stereo unspecified), the cytotoxicity at 10 µM is -109%.

In the case of `COc1ccc2c(c1)nc1n2[C@@H](CNC(=O)c2ccccn2)COC1`, the cytotoxicity at 10 µM is -3.03%. With `CNC(=O)NC(=O)C(C)N1CCN(c2ccc(C#N)cc2F)CC1` (stereo unspecified), the cytotoxicity at 10 µM came to 2.83%.

On to `O=C1NCC(C(=O)N(Cc2cccc(Br)c2)C2CC2)N1` (stereo unspecified), for which the cytotoxicity at 10 µM was determined as 1.56%. With `Cc1nn(C)c(N(C)C)c1CNCCCNS(C)(=O)=O`, the cytotoxicity at 10 µM was -5.98%. Next, `O=C(N1CCCO1)[C@]12COC[C@H]1CN(Cc1cccnc1)C2`: 8.25%. Regarding `Cc1cc(C(=O)N2CCN(C(=O)CCC3CCCCC3)CC2)n(C)n1`, the cytotoxicity at 10 µM is -3.06%. Take `CC(C1CCN(Cc2ccc(OC(F)F)cc2)CC1)N1CCOCC1` (stereo unspecified): the cytotoxicity at 10 µM was -2.38%. Next, `CCN(c1ccc(C(=O)N2CCCC2c2cnn(C)c2)cn1)C(C)C` (stereo unspecified): -0.607%; `Cc1cnc(N2CCC3(CCN(Cc4csc(C)n4)C3=O)C2)nc1` (stereo unspecified): -102%; `CCOc1cc(Cl)c(CN2CCC3(CCCNC3=O)C2)cc1OC` (stereo unspecified): 10.6%. As to `CCC(O)Cn1nc(-c2ccc(C(=O)O)cc2)cc1-c1ccc(F)cc1` (stereo unspecified), the cytotoxicity at 10 µM was found to be 1.24%.

On to `O=C(c1ccccc1)N1CCC2(CC1)CC(Oc1ccccc1)CO2` (stereo unspecified), for which the cytotoxicity at 10 µM came out at 16.6%. In the case of `CCOc1ccc(NC(C)=O)cc1S(=O)(=O)Nc1nccs1`, the cytotoxicity at 10 µM was -8.2%. For the molecule `CC(C(=O)Nc1ccc(N2CCOCC2)nc1)n1cncn1` (stereo unspecified), the cytotoxicity at 10 µM is -33.9%.

For the molecule `CC(C)c1nccn1C1CCCN(C(=O)c2ccc3c(c2)OCO3)C1` (stereo unspecified), the cytotoxicity at 10 µM was determined as 4.28%. Take `CCS(=O)(=O)N1CCc2ccc(NC(=O)Nc3ccc(F)cc3F)cc21`: the cytotoxicity at 10 µM turned out to be 51.2%. Regarding `COCCn1c(=O)n(C)c(=O)c2ccc(C3CCC(CN)CC3)nc21` (stereo unspecified), the cytotoxicity at 10 µM is -0.2%. For `Cc1cc(C)c(CNC(=O)NCC(O)COc2ccccc2)c(=O)[nH]1` (stereo unspecified) the value was -5.75%; for `Cc1ccccc1N1CCN(C(=O)c2cnn(C(C)C)c2)C(C)C1` (stereo unspecified), 1.48%; for `Cc1cnn(CC(C)Nc2nc(C)cc(N(C)C)n2)c1` (stereo unspecified), 7.07%. For `CCOc1ccc(CC(CNC(=O)c2ccco2)C(N)=O)cc1` (stereo unspecified) the value was 8.26%; for `Cc1cc(-c2ccc(=O)n(CCNC(=O)C3CCCCC3)n2)c(C)o1`, -3.73%.

Consider `CC(C)C1=NOC(c2nc(Cc3ccccc3)no2)C1` (stereo unspecified), for which the cytotoxicity at 10 µM was -3.94%. Regarding `Cn1cnnc1C1CCCN(C(=O)c2ccc3c(c2)OCCCO3)C1` (stereo unspecified), the cytotoxicity at 10 µM came out at 3.66%. In the case of `COc1ccc(Br)c(C(=O)NCC2CCN(S(=O)(=O)C3CC3)CC2)c1`, the cytotoxicity at 10 µM was -24.3%. Next, `CN1CCN(c2ccncc2S(=O)(=O)N2CCCCC2)CC1`: -6.84%. On to `COCCNC(=O)N1CCC(NC(C)C)CC1`, for which the cytotoxicity at 10 µM amounted to 7.96%. For the molecule `COCCCNC(=O)CN(C)C(=O)c1cc2cc(C)ccc2nc1C`, the cytotoxicity at 10 µM is -10.2%. With `Cc1nc2c(c(=O)n1C)CN(C(=O)C1CCCN(C(N)=O)C1)C2` (stereo unspecified), the cytotoxicity at 10 µM was -2.38%. On to `Cc1noc(C)c1CNCC1CCN(CC(O)c2ccccc2)CC1` (stereo unspecified), for which the cytotoxicity at 10 µM was -0.65%. Take `CN(Cc1cccc(O)c1)CC1CCCN(CCc2ccc(Cl)cc2)C1` (stereo unspecified): the cytotoxicity at 10 µM was 6.22%. Consider `Oc1cc(C2CCCCN2C2CCCC2)nc(-c2cccnc2)n1` (stereo unspecified), for which the cytotoxicity at 10 µM is 11.2%. Consider `Cc1nc2c(C#N)cnn2c(C)c1CCC(=O)N(C)C1CC1`, for which the cytotoxicity at 10 µM is -47.2%. As for `CC(=O)N1CCCN(C(C(=O)O)c2ccc(C)cc2C)CC1` (stereo unspecified), the cytotoxicity at 10 µM is -3.98%. For `Brc1cc2c(cc1CN1CCC(N3CCCCC3)CC1)OCCO2` the value was 50.1%; for `Cc1cn[nH]c1C1COCCN1S(=O)(=O)c1cn[nH]c1` (stereo unspecified), -24.6%. Take `Cc1ncc(CN(C)C(=O)c2ccc(N3CCOCC3)c(F)c2)s1`: the cytotoxicity at 10 µM was 5.66%. For `CNC(=O)[C@@]12CCCN(c3ncccn3)[C@@H]1CN(c1ncc(C)cn1)C2` the value was 3.97%. In the case of `CC(=O)N1CCCN(C(=O)NC(C)Cn2ccnc2)CC1` (stereo unspecified), the cytotoxicity at 10 µM was found to be 4.52%. As for `COc1c(C)cnc(CN(C)C(=O)c2ccccc2O)c1C`, the cytotoxicity at 10 µM was -14.3%. `CCOCC1CN(C(=O)Cc2ccccn2)Cc2cn(CC)nc21` (stereo unspecified): the cytotoxicity at 10 µM worked out at 5.06%. Take `COC(=O)C(NC(=O)C1CC1)c1cc(F)ccc1F` (stereo unspecified): the cytotoxicity at 10 µM is -4.64%. For `CCCC(=O)N1CCC(O)(Cn2c(CC)nc3ccccc3c2=O)CC1` the value was -2.03%; for `Cc1cnn(CC2CN(CCS(=O)(=O)C(F)(F)F)CCO2)c1` (stereo unspecified), 2.5%. Next, `O=c1c2ccccc2nc2n1CCC2O` (stereo unspecified): 7.68%. Consider `COCC1CN(Cc2ccccn2)Cc2nn(C)cc21` (stereo unspecified), for which the cytotoxicity at 10 µM is -87.5%.

With `CCCn1nc2c(cc1=O)CN(CCCS(N)(=O)=O)CC2`, the cytotoxicity at 10 µM was -2.48%. As to `Cc1ncsc1C(=O)N1CCC(Nc2cccnn2)CC1`, the cytotoxicity at 10 µM was -1.89%.

For the origin of these results see ChEMBL document CHEMBL4513216, “Probing the Open Global Health Chemical Diversity Library for Multistage-Active Starting Points for Next-Generation Antimalarials” (ACS Infect Dis, 2020).
